One experiment relates to HT-29. The experiment can be described thus: Growth inhibition of human HT-29 cells after 72 hrs by CellTiter-Glo reagent based assay. It counts as functional. The conditions noted are these: HT-29, 72 h. In short, it runs like this:
(§1)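 Cancer cell lines (PC3 prostate, HT29 colorectal carcinoma, MDA-MB-231 breast) were screened by quantitative high-throughput screening in whole cells, and CC50 values were derived.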

Another experiment concerns PC-3. The experiment can be described thus: Growth inhibition of human PC3 cells after 72 hrs by CellTiter-Glo reagent based assay. It is filed as functional. The conditions noted are these: PC-3, 72 h. Put shortly:
as §1

The next experiment concerns MDA-MB-231. The experiment can be described thus: Growth inhibition of human MDA-MB-231 cells after 72 hrs by CellTiter-Glo reagent based assay. It is filed as functional. Particulars: MDA-MB-231, 72 h; call rule not given here. Put shortly:
as §1

The next experiment concerns 697. The experiment can be described thus: Growth inhibition of human 697 cells after 72 hrs by CellTiter-Glo reagent based assay. It counts as functional, cell-based. Particulars: 697.
In the next experiment the test system is BJ. The experiment can be described thus: Growth inhibition of human BJ cells after 72 hrs by CellTiter-Glo reagent based assay. It counts as cell-based. In short, it runs like this:
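Normal human foreskin fibroblast (BJ) counter-screen for cytotoxicity, with drug tested at 10 μM.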

The test system of another experiment is REH. The experiment can be described thus: Growth inhibition of human REH cells after 72 hrs by CellTiter-Glo reagent based assay. The conditions noted are these: reh. It is filed as functional, cell-based.
For the next experiment, the system named is Jurkat E6.1. The experiment can be described thus: Growth inhibition of human Jurkat E6-1 cells after 72 hrs by CellTiter-Glo reagent based assay. It counts as functional, cell-based. The conditions noted are these: jurkat e6.1.
For another experiment, the system named is Raji. The experiment can be described thus: Growth inhibition of human Raji cells after 72 hrs by CellTiter-Glo reagent based assay. Particulars: Homo sapiens, Raji, 72 h; read-out: EC50. It counts as functional, cell-based.
Experiment [1] in a line: Growth inhibition of mouse CPC300 cells after 72 hrs by CellTiter-Glo reagent based assay. It counts as functional, cell-based. Particulars: cpc300.

Each structure is given as a SMILES string.

For the compound `COc1cc(/C=C2/C(C)=C(CC(=O)NCCN(C)C)c3cc(F)ccc32)cc(OC)c1OC`, the CC50 in the experiment on HT-29 is 6.22 µM; in the experiment on PC-3 it was 18.3 µM; in the experiment on MDA-MB-231, 15.1 µM.
Turning to `CC1=C(CC(=O)NCCCN(C)C)c2cc(F)ccc2/C1=C\c1ccc([S+](C)[O-])cc1` (configuration not stated), the CC50 in the experiment with HT-29 was 33.3 µM; with PC-3, more than 50 µM; in the experiment on MDA-MB-231 it was more than 50 µM.
Consider `COc1cc(/C=C2/C(C)=C(CC(=O)NCCN3CCCC3)c3cc(F)ccc32)cc(OC)c1OC`, for which the CC50 turned out to be 13.4 µM in the experiment on HT-29, 46.5 µM in the experiment on PC-3 and 41.1 µM in the experiment with MDA-MB-231.
On the same counts, the results for `COc1cc(/C=C2/C(C)=C(CC(=O)N3CCC[C@H]3CN3CCCC3)c3cc(F)ccc32)cc(OC)c1OC` are 4.22 µM, 12.3 µM and 11.1 µM.
On the same counts, the results for `CCN(CC)CCNC(=O)CC1=C(C)/C(=C/c2ccc([S+](C)[O-])cc2)c2ccc(F)cc21` (configuration not stated) are 19.8 µM, more than 50 µM and more than 50 µM.
On the same counts, the results for `CSc1ccc(/C=C2/C(C)=C(CC(=O)NCc3ccc(N(C)C)cc3)c3cc(F)ccc32)cc1` are more than 50 µM, more than 50 µM and more than 50 µM.
With `CCNCCN(CC)C(=O)CC1=C(C)/C(=C/c2ccc(SC)cc2)c2ccc(F)cc21`, the CC50 in the experiment on HT-29 was determined as 2.54 µM; in the experiment with PC-3 it was 6.56 µM; in the experiment with MDA-MB-231, 6.65 µM.
On the same counts, the results for `CCN1CCC[C@H]1CNC(=O)CC1=C(C)/C(=C/c2nc3ccccc3s2)c2ccc(F)cc21` are 1.66 µM, 7.72 µM and 5.58 µM.
Consider `CC1=C(CC(=O)N(CCCNC(C)C)C(C)C)c2cc(F)ccc2/C1=C\c1ccc([S+](C)[O-])cc1` (configuration not stated), for which the results for the CC50 with HT-29, in the experiment with PC-3 and in the experiment with MDA-MB-231 were 16.3 µM, 48.3 µM and more than 50 µM, respectively.
On the same counts, the results for `CCN(CC)CCNC(=O)CC1=C(C)/C(=C/c2nc3ccccc3s2)c2ccc(F)cc21` are 1.12 µM, 4.48 µM and 3.54 µM.
Take `CCN(CC)CCNC(=O)CC1=C(C)/C(=C/c2cc(OC)c(OC)c(OC)c2)c2ccc(F)cc21`: the CC50 with HT-29 is 5.42 µM; with PC-3, 13.9 µM; in the experiment with MDA-MB-231 it was 12.3 µM.
For the compound `CC1=C(CC(=O)NCCN(C)C)c2cc(F)ccc2/C1=C\c1nc2ccccc2s1`, the results for the CC50 in the experiment on HT-29, with PC-3 and with MDA-MB-231 were 1.57 µM, 4.88 µM and 3.63 µM, respectively.
For the compound `CSc1ccc(/C=C2/C(C)=C(CC(=O)N3CCC[C@H]3CN3CCCC3)c3cc(F)ccc32)cc1`, the EC50 entry in the experiment with 697 was “Not Active”; with BJ it was more than 7.57 µM; in the experiment with REH it was “Not Active”; in the experiment with Jurkat E6.1, “Not Active”; in the experiment on Raji it was 76 µM; in experiment [1], “Not Active”. Besides, the CC50 came out at 1.55 µM in the experiment on HT-29, 5.1 µM in the experiment on PC-3 and 4.16 µM in the experiment on MDA-MB-231.
For `CCN(CCN(C)C)C(=O)CC1=C(C)/C(=C/c2ccc([S+](C)[O-])cc2)c2ccc(F)cc21` (configuration not stated), the values for the CC50 with HT-29, in the experiment on PC-3 and with MDA-MB-231 were 18.2 µM, more than 50 µM and more than 50 µM, respectively.
`COc1cc(/C=C2/C(C)=C(CC(=O)NCCN3CCCCC3)c3cc(F)ccc32)cc(OC)c1OC`: the CC50 with HT-29 is 4.18 µM; in the experiment with PC-3 it was 9.62 µM; in the experiment with MDA-MB-231 it was 10.4 µM.
For `CNCCN(C)C(=O)CC1=C(C)/C(=C/c2ccc([S+](C)[O-])cc2)c2ccc(F)cc21` (configuration not stated), in that order: 34.5 µM, more than 50 µM and more than 50 µM.
Take `CSc1ccc(/C=C2/C(C)=C(CC(=O)N(C)CCCN(C)C)c3cc(F)ccc32)cc1`: the figures for the CC50 with HT-29, in the experiment with PC-3 and in the experiment on MDA-MB-231 were 2.18 µM, 6.98 µM and 5.41 µM, respectively.
On the same counts, the results for `COc1cc(/C=C2/C(C)=C(CC(=O)N(C)CCN(C)C)c3cc(F)ccc32)cc(OC)c1OC` are 4.68 µM, 11.4 µM and 10.8 µM.
In the case of `CNCCCN(C)C(=O)CC1=C(C)/C(=C/c2ccc(SC)cc2)c2ccc(F)cc21`, the CC50 in the experiment on HT-29 turned out to be 2.9 µM; in the experiment on PC-3, 7.65 µM; in the experiment with MDA-MB-231, 7.66 µM.
Regarding `CCNCCN(CC)C(=O)CC1=C(C)/C(=C/c2ccc([S+](C)[O-])cc2)c2ccc(F)cc21` (configuration not stated), the figures for the CC50 in the experiment on HT-29, with PC-3 and in the experiment on MDA-MB-231 were 18.2 µM, more than 50 µM and more than 50 µM, respectively.
As for `CSc1ccc(/C=C2/C(C)=C(CC(=O)NCCCN(C)C)c3cc(F)ccc32)cc1`, the CC50 worked out at 2.46 µM with HT-29, 6.99 µM in the experiment on PC-3 and 5.18 µM in the experiment with MDA-MB-231.
For `CCN(CC)CCN(C)C(=O)CC1=C(C)/C(=C/c2ccc([S+](C)[O-])cc2)c2ccc(F)cc21` (configuration not stated), in that order: 24 µM, more than 50 µM and more than 50 µM.
As to `CCN(CC)CCN(C)C(=O)CC1=C(C)/C(=C/c2ccc(SC)cc2)c2ccc(F)cc21`, the figures for the CC50 in the experiment on HT-29, with PC-3 and in the experiment on MDA-MB-231 were 1.49 µM, 5.65 µM and 3.77 µM, respectively.
On to `CCN(CC)CCN(CC)C(=O)CC1=C(C)/C(=C/c2ccc([S+](C)[O-])cc2)c2ccc(F)cc21` (configuration not stated), for which the CC50 in the experiment on HT-29 was 18.4 µM; with PC-3, more than 50 µM; with MDA-MB-231, more than 50 µM.
As to `CSc1ccc(/C=C2/C(C)=C(CC(=O)Nc3ccc(N(C)C)cc3)c3cc(F)ccc32)cc1`, the figures for the CC50 in the experiment with HT-29, in the experiment on PC-3 and in the experiment with MDA-MB-231 were more than 50 µM, more than 50 µM and 30.6 µM, respectively.
Take `CCNCCCN(CC)C(=O)CC1=C(C)/C(=C/c2ccc(SC)cc2)c2ccc(F)cc21`: the results for the CC50 with HT-29, with PC-3 and in the experiment with MDA-MB-231 were 1.38 µM, 3.92 µM and 3.03 µM, respectively.
For `CSc1ccc(/C=C2/C(C)=C(CC(=O)N(CCCNC(C)C)C(C)C)c3cc(F)ccc32)cc1`, in that order: 2.3 µM, 4.9 µM and 3.92 µM.
On the same counts, the results for `CCNCCCN(CC)C(=O)CC1=C(C)/C(=C/c2ccc([S+](C)[O-])cc2)c2ccc(F)cc21` (configuration not stated) are 17.5 µM, more than 50 µM and more than 50 µM.
Take `CC1=C(CC(=O)N2CCC[C@H]2CN2CCCC2)c2cc(F)ccc2/C1=C\c1nc2ccccc2s1`: the CC50 with HT-29 came out at 1.58 µM; with PC-3, 4.25 µM; in the experiment with MDA-MB-231, 3.61 µM.
`CSc1ccc(/C=C2/C(C)=C(CC(=O)N3CCN(CCCN(C)C)CC3)c3cc(F)ccc32)cc1`: the EC50 result was “Not Active” in the experiment on 697; more than 7.57 µM in the experiment on BJ; “Not Active” in the experiment with REH; “Not Active” with Jurkat E6.1; 76 µM in the experiment on Raji; “Not Active” in experiment [1]. In addition, the values for the CC50 in the experiment with HT-29, in the experiment with PC-3 and in the experiment with MDA-MB-231 were 1.69 µM, 4.28 µM and 3.77 µM, respectively.
Take `CCN(CC)CCCNC(=O)CC1=C(C)/C(=C/c2ccc([S+](C)[O-])cc2)c2ccc(F)cc21` (configuration not stated): the figures for the CC50 in the experiment with HT-29, in the experiment with PC-3 and in the experiment with MDA-MB-231 were 27.1 µM, more than 50 µM and more than 50 µM, respectively.
With `CC1=C(CC(=O)NCCN2CCCC2)c2cc(F)ccc2/C1=C\c1ccncc1`, the CC50 with HT-29 is 2.68 µM; in the experiment with PC-3, 10.2 µM; with MDA-MB-231 it was 7.19 µM.
Take `CCN(CC)CCN(CC)C(=O)CC1=C(C)/C(=C/c2ccc(SC)cc2)c2ccc(F)cc21`: the values for the CC50 in the experiment on HT-29, with PC-3 and in the experiment on MDA-MB-231 were 1.83 µM, 6.21 µM and 5.22 µM, respectively.
On the same counts, the results for `CNCCN(C)C(=O)CC1=C(C)/C(=C/c2cc(OC)c(OC)c(OC)c2)c2ccc(F)cc21` are 8.05 µM, 23.1 µM and 17 µM.
As for `COc1cc(/C=C2/C(C)=C(CC(=O)NCCCN(C)C)c3cc(F)ccc32)cc(OC)c1OC`, the CC50 was 6.08 µM with HT-29, 13 µM in the experiment on PC-3 and 10.8 µM in the experiment with MDA-MB-231.
With `CCN(CC)CCCNC(=O)CC1=C(C)/C(=C/c2ccc(SC)cc2)c2ccc(F)cc21`, the EC50 entry with 697 is “Not Active”; in the experiment with BJ, more than 7.57 µM; with REH, “Not Active”; in the experiment on Jurkat E6.1, “Not Active”; with Raji, 21 µM; in experiment [1], “Not Active”. The results for the CC50 in the experiment with HT-29, in the experiment with PC-3 and in the experiment on MDA-MB-231 were 1.53 µM, 4.33 µM and 3.19 µM, respectively.
`CCN(CC)CCNC(=O)CC1=C(C)/C(=C/c2ccc(SC)cc2)c2ccc(F)cc21`: the CC50 with HT-29 was found to be 1.54 µM; in the experiment on PC-3 it was 5.45 µM; with MDA-MB-231, 4.2 µM.
On to `CNCCCN(C)C(=O)CC1=C(C)/C(=C/c2ccc([S+](C)[O-])cc2)c2ccc(F)cc21` (configuration not stated), for which the CC50 with HT-29, with PC-3 and with MDA-MB-231 was more than 50 µM throughout.
As for `CCN(CCN(C)C)C(=O)CC1=C(C)/C(=C/c2ccc(SC)cc2)c2ccc(F)cc21`, the CC50 in the experiment with HT-29 turned out to be 1.36 µM; in the experiment on PC-3, 5.07 µM; in the experiment with MDA-MB-231 it was 3.96 µM.
On the same counts, the results for `CC1=C(CC(=O)N(C)CCCN(C)C)c2cc(F)ccc2/C1=C\c1ccc([S+](C)[O-])cc1` (configuration not stated) are 38.9 µM, more than 50 µM and more than 50 µM.
Regarding `CSc1ccc(/C=C2/C(C)=C(CC(=O)NCc3ccncc3)c3cc(F)ccc32)cc1`, the CC50 turned out to be 4.88 µM in the experiment on HT-29, 5.83 µM in the experiment with PC-3 and 6.46 µM in the experiment on MDA-MB-231.
On the same counts, the results for `CNCCN(C)C(=O)CC1=C(C)/C(=C/c2ccc(SC)cc2)c2ccc(F)cc21` are 2.8 µM, 6.75 µM and 5.84 µM.
For `CC1=C(CC(=O)NCc2ccccc2)c2cc(F)ccc2/C1=C\c1ccncc1` [CP-461 FREE BASE], in that order: 2.14 µM, 5.71 µM and 3.68 µM.
